14 compounds from PubChem BioAssay can be followed below.

Active and inactive are the calls of the source.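 Rule for the calls, unless noted: active = Her2 level under about 52% in both replicate screens, with viability over 70% of control (limit read from the data); inconclusive = Her2 under the limit in one screen only, or viability under 70%; inactive = Her2 level above the set limit.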 Square brackets hold non-standard residues; d marks the D form. Peptide text beside a SMILES is read from it. ξ: configuration not given here. ξV = CC(C)C(N)C(=O)O

Usually viability stands for a read-out of living cells in per cent, often relative to untreated cells. For orientation: inhibition means the change of the read-out against control, counted positive when it falls.

The nature of assay [1]: Her2 expression decrease, cell viability multiplex – SKBR3 breast tumor cells, AlphaScreen, ATP viability, primary screen (AID 461).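 For Her2 level: lower value means less Her2 protein in the cells.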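 For viability: percent of carrier control wells set as 100% viability.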 The following applies: SKBR3 Her2 protein level, 18-24 h, measured here: SKBR3 viability, ATP luminescence, at 10 µM.
Assay [2] addresses Receptor tyrosine-protein kinase erbB-2 (Homo sapiens) (UniProt P04626). The description is as above. The following applies: 18-24 h, at 10 µM, stronger effect = lower value.
A short description of assay [3]: reduced viability of SK-BR-3 breast cancer cells – cell-based, 24 h, human, pilot screen (AID 572;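 active = viability at or below 10% of carrier control in both of two separate runs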;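 note: compound exposure lasted between 18 and 24 h rather than exactly 24 h; 100% = carrier-treated control wells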). As to conditions: SK-BR-3 viability, CellTiter-Glo luminescence, at 10 µM, stronger effect = lower value.
The nature of assay [4]: HUVEC growth inhibition – cell-based, human, primary screen (AID 575;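 active = viability at or below 30% in both replicate assays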;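 note: 100% = median of untreated cell wells with 0.1% DMSO on each plate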). As to conditions: HUVEC proliferation, CellTiter-Glo luminescence, 72 h; at 10 µM; stronger effect = lower value. The procedure, abridged:
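material = primary HUVEC, no more than 12 passages | input = 1250 cells per well | controls = vehicle and MePR control wells | measured by = CTG luminescence | times = 72 h compound incubation | format = collagen-coated 384-well format | read-out = % viability vs DMSO wells | doses = single 10 µM dose, 0.1% DMSO, from 5x medium stock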
Background: ATP-based viability assays read luminescence as a measure of living cells.

Assay [5] in a line: H69AR cell proliferation blockers – human, duplicate replicates, primary screen (AID 580;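 active = viability at or under a set limit in both replicates, limit being median viability minus 3 SD, cut at about 48% in these data, passing the limit was not always enough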;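 note: 100% = mean luminescence of untreated wells and 0% = no signal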). As to conditions: H69AR lung tumor cells viability, ATP luminescence, 72 h; at 10 µM; stronger effect = lower value.
A short description of assay [6]: MRP1 drug-resistance reversers in H69AR cells – cell-based, doxorubicin co-treatment, pilot screen (AID 601;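 active = viability loss from added drug above about 55%, and viability with drug at most 40%, in both replicates, limit read from the data, passing the limit was not always enough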). As to conditions: CellTiter-Glo, 72 h, at 10 µM; for differential viability (reversal): stronger effect = higher value.
The nature of assay [7]: yeast transport mutant growth inhibition pilot in 384-well plates, post-Golgi transport modulator project (AID 636; in the data active = inhibition above about 31%). As to conditions: absorbance 615 nm, about 18 h, stronger effect = higher value.
The nature of assay [8]: growth suppression of yeast trafficking mutant, preliminary HTS, modulators of trafficking downstream of Golgi apparatus project, 1536-format plate, OD 615 nm (AID 637; in the data active = inhibition above about 30%). As to conditions: yeast transport mutant growth, absorbance 615 nm, 18 h; stronger effect = higher value.
The mark [9] stands for this setting: H69AR cells + 2 uM doxorubicin, measured here: viability with 2 uM doxorubicin, stronger effect = lower value.
[10] abbreviates: H69AR cells, compound alone cytotoxicity.

Chain of Receptor tyrosine-protein kinase erbB-2 (Homo sapiens) (P04626 whole entry, looked up): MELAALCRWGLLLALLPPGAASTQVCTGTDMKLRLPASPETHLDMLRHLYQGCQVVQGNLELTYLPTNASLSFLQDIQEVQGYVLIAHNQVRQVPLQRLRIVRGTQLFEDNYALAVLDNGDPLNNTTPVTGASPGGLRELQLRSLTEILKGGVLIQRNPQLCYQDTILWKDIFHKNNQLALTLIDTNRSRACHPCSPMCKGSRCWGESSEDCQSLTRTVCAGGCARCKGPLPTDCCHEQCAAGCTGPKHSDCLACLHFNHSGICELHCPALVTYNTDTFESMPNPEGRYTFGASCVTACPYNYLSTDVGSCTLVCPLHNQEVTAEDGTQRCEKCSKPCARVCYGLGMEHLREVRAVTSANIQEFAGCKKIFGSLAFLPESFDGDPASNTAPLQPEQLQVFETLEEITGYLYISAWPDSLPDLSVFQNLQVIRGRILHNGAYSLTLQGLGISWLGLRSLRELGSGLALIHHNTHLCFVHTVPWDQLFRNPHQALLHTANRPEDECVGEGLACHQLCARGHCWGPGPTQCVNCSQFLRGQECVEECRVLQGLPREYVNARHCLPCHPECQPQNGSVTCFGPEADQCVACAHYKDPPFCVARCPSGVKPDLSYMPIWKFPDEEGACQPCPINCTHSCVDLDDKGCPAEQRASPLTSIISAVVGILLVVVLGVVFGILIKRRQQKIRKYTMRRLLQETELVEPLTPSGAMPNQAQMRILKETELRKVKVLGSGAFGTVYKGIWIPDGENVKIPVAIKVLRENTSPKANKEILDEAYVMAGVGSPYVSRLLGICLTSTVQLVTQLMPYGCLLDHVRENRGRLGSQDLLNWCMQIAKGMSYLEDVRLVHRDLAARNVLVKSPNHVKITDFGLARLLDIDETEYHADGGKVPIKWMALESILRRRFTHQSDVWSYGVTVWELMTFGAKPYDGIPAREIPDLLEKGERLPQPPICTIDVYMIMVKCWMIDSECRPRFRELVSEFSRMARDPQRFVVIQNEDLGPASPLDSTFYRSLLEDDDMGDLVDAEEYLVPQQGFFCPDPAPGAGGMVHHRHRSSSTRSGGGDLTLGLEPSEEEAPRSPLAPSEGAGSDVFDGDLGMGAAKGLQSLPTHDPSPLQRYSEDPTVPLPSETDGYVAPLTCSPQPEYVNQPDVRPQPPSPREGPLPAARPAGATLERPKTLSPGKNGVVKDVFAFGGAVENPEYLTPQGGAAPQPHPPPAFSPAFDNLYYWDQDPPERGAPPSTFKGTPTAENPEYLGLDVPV

`CCCCSc1cc(C)nc2ncnn12`: the viability in assay [1] was 98.5%; in assay [3], 98.5% (inactive); in assay [4], 75.2% (inactive); in assay [5] it was 99.7% (inactive); in assay [6] (setting [9]), 102%; in assay [6] (setting [10]), 99.7%. Further, the Her2 level in assay [2] is 131% (inactive). Also, in assay [6] (H69AR cells + 2 uM doxorubicin), the differential viability (reversal) was -1.97% (inactive). Also, the inhibition in assay [7] was 5.71% (inactive); in assay [8], -0.67% (inactive).
Consider `NC(=O)NC(=O)CSc1cccc(C(F)(F)F)c1`, for which the viability in assay [1] was 138%; in assay [3], 138% (inactive); in assay [4], 90.1% (inactive); in assay [5], 88.2% (inactive); in assay [6] (setting [9]) it was 87.2%; in assay [6] (setting [10]), 88.2%. Moreover, the Her2 level in assay [2] is 94.5% (inactive). In addition, in assay [6] (H69AR cells + 2 uM doxorubicin), the differential viability (reversal) was 1.01% (inactive). In addition, the inhibition was -8.63% (inactive) in assay [7] and 2.22% (inactive) in assay [8].
In the case of `COc1ccc(C)cc1NC(=O)COCC(=O)O`, the viability in assay [1] is 106%; in assay [3], 106% (inactive); in assay [4], 92.4% (inactive); in assay [5], 103% (inactive); in assay [6] (setting [9]) it was 95.2%; in assay [6] (setting [10]), 103%. Besides, in assay [2], the Her2 level is 114% (inactive). Besides, in assay [6] (H69AR cells + 2 uM doxorubicin), the differential viability (reversal) is 7.92% (inactive). Further, the inhibition is -6.89% (inactive) in assay [7] and -3.49% (inactive) in assay [8].
Turning to `Cc1cc(-c2ccccc2)nc2cc(C(=O)NCCCn3ccnc3)nn12`, the viability in assay [1] was 104%; in assay [3], 104% (inactive); in assay [4], 98.8% (inactive); in assay [5], 88.2% (inactive); in assay [6] (setting [9]), 79.3%; in assay [6] (setting [10]), 88.2%. For the same compound, in assay [2], the Her2 level was 103% (inactive). Moreover, in assay [6] (H69AR cells + 2 uM doxorubicin), the differential viability (reversal) is 8.86% (inactive). In addition, the inhibition is -6.13% (inactive) in assay [7] and -1.45% (inactive) in assay [8].
Consider `COc1ccc(-c2cc(C(=O)N3CCN(Cc4ccccc4)CC3)no2)cc1OC`, for which the viability was 99% in assay [1]; 99% (inactive) in assay [3]; 81.5% (inactive) in assay [4]; 98.5% (inactive) in assay [5]; 77.8% in assay [6] (setting [9]); 98.5% in assay [6] (setting [10]). The Her2 level in assay [2] was 64.5% (inactive). Further, in assay [6] (H69AR cells + 2 uM doxorubicin), the differential viability (reversal) is 20.8% (inactive). Moreover, the inhibition is -5.68% (inactive) in assay [7] and 9% (inactive) in assay [8].
Regarding `CC(=O)NC(C(=O)NCC(N)=O)C(C)C` (stereo not given) (Ac-[ξV]-Gly-NH2), the viability in assay [1] was 90%; in assay [3], 90% (inactive); in assay [4] it was 100% (inactive); in assay [5] it was 93.9% (inactive); in assay [6] (setting [9]), 95.7%; in assay [6] (setting [10]) it was 93.9%. In addition, the Her2 level in assay [2] is 104% (inactive). For the same compound, the differential viability (reversal) in assay [6] (H69AR cells + 2 uM doxorubicin) was -1.82% (inactive). Further, the inhibition was -5.58% (inactive) in assay [7] and -9.05% (inactive) in assay [8].
For `COc1ccccc1C(=O)N1CCN=C1SCc1cccnc1`, the viability in assay [1] is 102%; in assay [3], 102% (inactive); in assay [4] it was 97.5% (inactive); in assay [5] it was 96.8% (inactive); in assay [6] (setting [9]) it was 85.3%; in assay [6] (setting [10]) it was 96.8%. In assay [2], the Her2 level was 103% (inactive). In addition, in assay [6] (H69AR cells + 2 uM doxorubicin), the differential viability (reversal) is 11.6% (inactive). Also, the values for the inhibition in assay [7] and in assay [8] were -3.65% (inactive) and -2.06% (inactive), respectively.
Turning to `CCOC(=O)c1[nH]c(C)c(C(=O)N2CCN(C(=O)c3ccco3)CC2)c1C`, the viability in assay [1] was 88.5%; in assay [3], 88.5% (inactive); in assay [4], 98.4% (inactive); in assay [5], 97.8% (inactive); in assay [6] (setting [9]), 95.6%; in assay [6] (setting [10]), 97.8%. Besides, the Her2 level in assay [2] was 95.5% (inactive). In addition, in assay [6] (H69AR cells + 2 uM doxorubicin), the differential viability (reversal) is 2.2% (inactive). For the same compound, the inhibition is -11.6% (inactive) in assay [7] and -0.48% (inactive) in assay [8].
Turning to `Cn1c(=O)c2c(nc(NCCCO)n2C/C=C/c2ccccc2)n(C)c1=O`, the viability in assay [1] was 73.5%; in assay [3], 73.5% (inactive); in assay [4] it was 85.7% (inactive); in assay [5], 83.2% (inactive); in assay [6] (setting [9]), 98%; in assay [6] (setting [10]), 83.2%. The Her2 level in assay [2] is 70.5% (inactive). Moreover, in assay [6] (H69AR cells + 2 uM doxorubicin), the differential viability (reversal) was -14.8% (inactive). Besides, the inhibition in assay [7] was -4.08% (inactive); in assay [8], -0.17% (inactive).
Regarding `Cc1cc2n(n1)C(c1ccccc1)Nc1ccccc1-2` (stereo not given), the viability in assay [1] is 97%; in assay [3], 97% (inactive); in assay [4], 77.1% (inactive); in assay [5] it was 90.7% (inactive); in assay [6] (setting [9]), 89.1%; in assay [6] (setting [10]), 90.7%. For the same compound, in assay [2], the Her2 level is 104% (inactive). Also, the differential viability (reversal) in assay [6] (H69AR cells + 2 uM doxorubicin) is 1.64% (inactive). In addition, the inhibition in assay [7] is -6% (inactive); in assay [8], -6.13% (inactive).
As to `COc1cccc(Oc2cn[nH]c2-c2ccc(O)cc2O)c1`, the viability was 104% in assay [1]; 104% (inactive) in assay [3]; 65.9% (inactive) in assay [4]; 89.5% (inactive) in assay [5]; 98.4% in assay [6] (setting [9]); 89.5% in assay [6] (setting [10]). Moreover, in assay [2], the Her2 level is 122% (inactive). Further, the differential viability (reversal) in assay [6] (H69AR cells + 2 uM doxorubicin) is -8.96% (inactive). The inhibition was 0.26% (inactive) in assay [7] and -5% (inactive) in assay [8].
As to `COC(=O)c1cc(=O)nc2sc(-c3cccs3)nn12`, the viability was 115% in assay [1]; 115% (inactive) in assay [3]; 84% (inactive) in assay [4]; 93.4% (inactive) in assay [5]; 85.2% in assay [6] (setting [9]); 93.4% in assay [6] (setting [10]). The Her2 level in assay [2] was 85% (inactive). Moreover, the differential viability (reversal) in assay [6] (H69AR cells + 2 uM doxorubicin) is 8.2% (inactive). For the same compound, the figures for the inhibition in assay [7] and in assay [8] were -4.86% (inactive) and 5.24% (inactive), respectively.
Regarding `CCOc1ccc(Cl)cc1S(=O)(=O)N1CCCC1`, the viability is 100% in assay [1]; 100% (inactive) in assay [3]; 101% (inactive) in assay [4]; 88.8% (inactive) in assay [5]; 94.5% in assay [6] (setting [9]); 88.8% in assay [6] (setting [10]). For the same compound, the Her2 level in assay [2] is 94.5% (inactive). In addition, the differential viability (reversal) in assay [6] (H69AR cells + 2 uM doxorubicin) is -5.74% (inactive). For the same compound, the inhibition in assay [7] was -4.34% (inactive); in assay [8], -1.11% (inactive).
As to `Cc1cc(C(=O)CSc2nnc(-c3ccco3)o2)c(C)n1CC1COc2ccccc2O1` (stereo not given), the viability is 91.5% in assay [1]; 91.5% (inactive) in assay [3]; 74.3% (inactive) in assay [4]; 89% (inactive) in assay [5]; 98.8% in assay [6] (setting [9]); 89% in assay [6] (setting [10]). Moreover, the Her2 level in assay [2] was 94% (inactive). Besides, the differential viability (reversal) in assay [6] (H69AR cells + 2 uM doxorubicin) was -9.8% (inactive). Besides, the figures for the inhibition in assay [7] and in assay [8] were -2.67% (inactive) and -9.52% (inactive), respectively.
